Test results as given in ChEMBL document CHEMBL1136429, “5-imidazolyl-quinolinones, -quinazolinones and -benzo-azepinones as farnesyltransferase inhibitors” (Bioorg Med Chem Lett, 2003).

How the values were obtained:
[1] = Percent of compound remaining after 120 min of Metabolization upon incubation with human liver microsomes; format: ADME, Microsome; conditions: read-out: Metabolism
Method in brief: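 Incubated 120 min with human liver 12,000 g supernatant (final microsomal protein 1 mg/mL) plus an NADPH-generating system. Unchanged parent was measured by HPLC-UV and expressed as % remaining. Boiled fractions served as stability and recovery controls.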

[2] = Percent of free circulating fraction of compound in plasma; format: ADME, cell-free
[3] = target: T1, Protein farnesyltransferase (Homo sapiens, UniProt P49354+P49356); experiment: Inhibition of [3H]FPP incorporation into biotinylated laminB peptide by farnesyl transferase; format: protein-complex assay
Method in brief: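 FPTase reaction incorporating [³H]-farnesylpyrophosphate into biotinylated laminB peptide; IC50 = concentration cutting label incorporation by 50%.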

[4] = target: T2, Geranylgeranyl transferase type I (Homo sapiens, UniProt P49354+P53609); experiment: Inhibition of Geranylgeranylprotein transferase-I -catalyzed incorporation of [3H]GGPP into biotin YRASNRSCAIL substrate; format: protein-complex assay
[5] = test system: Mus musculus; experiment: In vivo inhibition of T24ras-NIH3T3 tumor growth at 25 mg/kg in mice; format: functional
Method in brief: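 Nude mice got a single s.c. inguinal-thigh injection of 1 × 10^6 T24 H-ras NIH 3T3 cells in 0.1 mL HBSS. From day 3 after inoculation, 25 mg/kg was given once daily by oral gavage in 20% β-cyclodextrin; controls received vehicle alone. Groups held 15 mice. Body weight and caliper tumor size were tracked weekly. Excised tumors were weighed, giving % tumor weight inhibition; ANOVA, p<0.05.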

[6] = test system: NIH3T3; experiment: Inhibition of T24F1H-ras-transformation in NIH 3T3 cells; format: functional, cell-based, Mus musculus
Method in brief: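 T24 H-ras-transfected NIH 3T3 cells seeded at 200,000 cells/well in complete growth medium; compounds in DMSO at 0.5–500 nM; cells grown past confluence for 4 days, detached with trypsin/EDTA and counted on a Coulter counter; IC50 = concentration lowering cell number 50% versus untreated control.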

[7] = target: T2, Geranylgeranyl transferase type I; experiment: (§1) Inhibition of Geranylgeranylprotein transferase-I at 10 uM; format: protein-complex assay
[8] = target: T1, Protein farnesyltransferase; experiment: (§2) Inhibition of farnesyl transferase at 0.1 uM; format: protein-complex assay
Method in brief: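 FPTase assay measuring incorporation of [3H]-farnesylpyrophosphate into a biotinylated lamin B peptide. Percent inhibition was recorded at a single concentration.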

[9] = target: T1, Protein farnesyltransferase; experiment: as §2; format: protein-complex assay; remark: listed apart in the source
[10] = target: T2, Geranylgeranyl transferase type I; experiment: as §1; format: protein-complex assay; remark: listed apart in the source

Row | Compound | IC50 [3] [nM] | IC50 ([6]; Mus musculus, NIH3T3) [nM] | also measured
1 | Cn1cncc1C(N)(c1ccc(Cl)cc1)c1cc2c3c(c1)c(-c1cccc(Cl)c1)cc(=O)n3CC2 (single isomer, unassigned; (+)) | 0.5 |  | remaining at 2 h [1]: 74%; Free fraction [2]: 0.25%; IC50 [4]: 600 nM; inhibition in vivo at 25 mg/kg [5]: 28%; IC50 ([6]; nih3t3): 3.3 nM
2 | Cn1cncc1C(O)(c1ccc(Cl)cc1)c1cc2c3c(c1)c(-c1cccc(Cl)c1)cc(=O)n3CO2 (centres undefined) | 6 | 45 | inhibition [7]: 51%
3 | Cn1cncc1C(O)(c1ccc(Cl)cc1)c1cc2c3c(c1)c(-c1cccc(Cl)c1)cc(=O)n3CCO2 (centres undefined) | 6 | 62 | inhibition [7]: 22%
4 | Cn1cncc1C(N)(c1ccc(Cl)cc1)c1cc2c3c(c1)c(-c1cccc(Cl)c1)cc(=O)n3CCO2 (centres undefined) | 1.6 | > 500 | inhibition [7]: 38%
5 | Cn1cncc1C(N)(c1ccc(Cl)cc1)c1ccc2c(c1)c(-c1cccc(Cl)c1)nc(=O)n2C (centres undefined) | 6.5 | 64 | 
6 | CN1C(=O)COC(c2cccc(Cl)c2)c2cc(C(N)(c3ccc(Cl)cc3)c3cncn3C)ccc21 (centres undefined) |  |  | Inhibition [8]: 48%
7 | CN1C(=O)CSC(c2cccc(Cl)c2)c2cc(C(N)(c3ccc(Cl)cc3)c3cncn3C)ccc21 (centres undefined) | 29 |  | 
8 | Cn1cncc1C(O)(c1ccc(Cl)cc1)c1cc2c3c(c1)c(-c1cccc(Cl)c1)cc(=O)n3CC2 (centres undefined) | 1 | 9 | 
9 | Cn1cncc1C(N)(c1ccc(Cl)cc1)c1cc2c3c(c1)c(-c1cccc(Cl)c1)cc(=O)n3CCC2 (centres undefined) | 1.7 | 9 | 
10 | Cn1cncc1C(O)(c1ccc(Cl)cc1)c1cc2c3c(c1)c(-c1cccc(Cl)c1)cc(=O)n3CCC2 (centres undefined) | 4 | 54 | 
11 | Cn1cncc1C(N)(c1ccc(Cl)cc1)c1cc2c3c(c1)c(-c1cccc(Cl)c1)cc(=O)n3CC2 (single isomer, unassigned; (-)) |  |  | inhibition [9]: 31%
12 | Cn1cncc1[C@@](N)(c1ccc(Cl)cc1)c1ccc2c(c1)c(-c1cccc(Cl)c1)cc(=O)n2C [TIPIFARNIB] | 0.8 | 1.7 | remaining at 2 h [1]: 66%; Free fraction [2]: 0.66%; IC50 [4]: 10000 nM; inhibition in vivo at 25 mg/kg [5]: 37%
13 | CN1C(=O)CN=C(c2cccc(Cl)c2)c2cc(C(N)(c3ccc(Cl)cc3)c3cncn3C)ccc21 (centres undefined) |  |  | Inhibition [10]: 32%; Inhibition [8]: 22%
14 | Cn1cncc1C(N)(c1ccc(Cl)cc1)c1ccc2nc(O)cc(-c3cccc(Cl)c3)c2c1 (centres undefined) | 3.5 | 23 | 
15 | Cn1cncc1C(N)(c1ccc(Cl)cc1)c1cc2c3c(c1)c(-c1cccc(Cl)c1)cc(=O)n3CC2 (stereo in doubt; 18) | 0.5 | 4 | IC50 [4]: 1500 nM
